Assay results taken from ChEMBL document CHEMBL4414622, “Synthesis, Purification, and Selective β2-AR Agonist and Bronchodilatory Effects of Catecholic Tetrahydroisoquinolines from Portulaca oleracea” (J Nat Prod, 2019).
Active and inactive are the calls of the source. The calls are words filed in the database; no cut-off is given here.

Key:
[1] = target: Beta-1 adrenergic receptor (Homo sapiens) (UniProt P08588); test: Agonist activity at human beta1 adrenergic receptor expressed in CHOK1 cells co-expressing Galpha15 assessed as increase in calcium influx by measuring fluorescence intensity at 100 uM by FLIPR assay relative to epinephrine; assay type: functional, cell-based
How it was run: (§1)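 Stably transfected CHO-K1/Gα15 lines (ADRB1, ADRB2 or ADRA1B) grown in Ham's F12 with 10% FBS, Zeocin and Hygromycin B at 37 °C. Seeded 1.5 × 10⁴ cells/well, 18 h, then Calcium 4 dye 1 h at 37 °C and 15 min room temperature. Compound (100 μM) added at 21 s of a 120 s FLIPR Tetra read. Stocks were 100 mM in DMSO, diluted in HBSS/20 mM HEPES pH 7.4. n = 4.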

[2] = target: Beta-2 adrenergic receptor (Homo sapiens) (UniProt P07550); test: Agonist activity at human beta2 adrenergic receptor expressed in CHOK1 cells co-expressing Galpha15 assessed as increase in calcium influx by measuring fluorescence intensity at 100 uM by FLIPR assay relative to isoproterenol; assay type: functional, cell-based; how it was run: as §1
[3] = target: T1, Alpha-1B adrenergic receptor (Homo sapiens) (UniProt P35368); test: Agonist activity at human alpha1 beta adrenergic receptor expressed in CHOK1 cells co-expressing Galpha15 assessed as increase in calcium influx by measuring fluorescence intensity at 100 uM by FLIPR assay relative to epinephrine; assay type: functional, cell-based; how it was run: as §1
T1 sequence (whole entry): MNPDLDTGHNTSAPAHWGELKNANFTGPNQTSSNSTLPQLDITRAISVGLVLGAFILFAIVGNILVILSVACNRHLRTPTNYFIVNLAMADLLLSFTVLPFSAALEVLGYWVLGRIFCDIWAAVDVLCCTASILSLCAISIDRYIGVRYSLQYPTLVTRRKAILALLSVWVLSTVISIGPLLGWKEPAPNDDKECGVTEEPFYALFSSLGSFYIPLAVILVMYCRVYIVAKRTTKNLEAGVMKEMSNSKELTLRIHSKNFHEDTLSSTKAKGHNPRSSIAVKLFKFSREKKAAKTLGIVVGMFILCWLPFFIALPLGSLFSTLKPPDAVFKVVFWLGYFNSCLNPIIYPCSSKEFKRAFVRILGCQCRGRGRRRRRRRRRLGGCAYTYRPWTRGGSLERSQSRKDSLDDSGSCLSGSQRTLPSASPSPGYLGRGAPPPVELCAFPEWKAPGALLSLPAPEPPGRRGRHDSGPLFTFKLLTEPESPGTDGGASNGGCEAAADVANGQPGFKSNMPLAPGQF

[4] = target: Beta-2 adrenergic receptor (Cavia porcellus) (UniProt Q8K4Z4); test: Agonist activity at beta2 adrenergic receptor in guinea pig tracheal smooth muscle assessed as inhibition of histamine-induced tracheal smooth muscle contraction by measuring spasmolysis preincubated for 15 mins in presence of beta adrenergic receptor antagonist propranolol followed by histamine addition
[5] = target: Beta-2 adrenergic receptor (Cavia porcellus, UniProt Q8K4Z4); test: Agonist activity at beta2 adrenergic receptor in guinea pig tracheal smooth muscle assessed as inhibition of histamine-induced tracheal smooth muscle contraction by measuring spasmolysis in absence of beta adrenergic receptor antagonist propranolol
Chain of Beta-2 adrenergic receptor (Q8K4Z4 whole entry): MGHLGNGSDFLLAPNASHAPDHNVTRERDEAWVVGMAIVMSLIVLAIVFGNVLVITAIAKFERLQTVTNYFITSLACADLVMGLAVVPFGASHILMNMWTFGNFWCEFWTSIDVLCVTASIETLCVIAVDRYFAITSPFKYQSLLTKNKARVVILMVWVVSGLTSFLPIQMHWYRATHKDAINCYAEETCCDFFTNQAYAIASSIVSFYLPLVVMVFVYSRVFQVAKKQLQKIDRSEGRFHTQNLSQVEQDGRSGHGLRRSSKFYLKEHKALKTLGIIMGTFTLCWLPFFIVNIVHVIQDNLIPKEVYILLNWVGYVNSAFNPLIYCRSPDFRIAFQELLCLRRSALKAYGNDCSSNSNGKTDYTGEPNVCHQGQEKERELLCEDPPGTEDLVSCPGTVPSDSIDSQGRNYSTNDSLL

Chain of Beta-2 adrenergic receptor (Homo sapiens) (P07550 whole entry, looked up): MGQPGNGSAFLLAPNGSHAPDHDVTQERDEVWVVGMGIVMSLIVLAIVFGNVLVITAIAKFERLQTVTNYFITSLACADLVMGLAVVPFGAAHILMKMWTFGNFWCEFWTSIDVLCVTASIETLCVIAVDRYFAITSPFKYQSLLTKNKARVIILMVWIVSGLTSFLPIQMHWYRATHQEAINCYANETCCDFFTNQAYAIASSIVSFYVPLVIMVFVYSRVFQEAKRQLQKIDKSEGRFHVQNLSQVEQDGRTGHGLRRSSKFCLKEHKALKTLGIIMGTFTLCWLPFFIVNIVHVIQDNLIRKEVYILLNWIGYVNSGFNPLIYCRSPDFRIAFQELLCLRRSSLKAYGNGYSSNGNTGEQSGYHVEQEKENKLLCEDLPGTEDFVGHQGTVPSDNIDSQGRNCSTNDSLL
Chain of Beta-1 adrenergic receptor (Homo sapiens) (P08588 whole entry, looked up): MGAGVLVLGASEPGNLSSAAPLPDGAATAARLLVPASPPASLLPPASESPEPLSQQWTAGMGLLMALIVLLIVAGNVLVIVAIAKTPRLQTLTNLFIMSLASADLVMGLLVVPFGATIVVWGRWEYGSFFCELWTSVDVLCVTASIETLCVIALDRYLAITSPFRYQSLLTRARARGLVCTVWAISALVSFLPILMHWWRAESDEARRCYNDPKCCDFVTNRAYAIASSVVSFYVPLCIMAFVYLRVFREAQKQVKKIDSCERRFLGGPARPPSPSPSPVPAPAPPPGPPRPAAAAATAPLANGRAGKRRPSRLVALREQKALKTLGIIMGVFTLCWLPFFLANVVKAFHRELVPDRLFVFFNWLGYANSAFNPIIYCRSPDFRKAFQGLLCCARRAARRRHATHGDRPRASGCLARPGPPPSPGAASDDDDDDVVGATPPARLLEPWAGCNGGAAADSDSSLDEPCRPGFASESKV
Chain of Beta-2 adrenergic receptor (Cavia porcellus) (Q8K4Z4 whole entry, looked up): as the sequence (Q8K4Z4 whole entry) above

Structure (SMILES)	Activity [1]	Activity [2]	Activity [3] [%]	EC50 [5] [µM]	inhibition [4]
Oc1cccc(C2NCCc3cc(O)c(O)cc32)c1 (stereo unspecified)	inactive	inactive	14.5		
Oc1cc2c(cc1O)C(c1ccco1)NCC2 (stereo unspecified)	-35.3%	-9.23%	15.6		
Oc1ccc(C2NCCc3cc(O)c(O)cc32)cc1O (stereo unspecified)	inactive	inactive	16.6		
OCc1ccc(C2NCCc3cc(O)c(O)cc32)o1 (stereo unspecified)	-20.3%	-11.1%	22.3		
OCc1ccc(C2=NCCc3cc(O)c(O)cc32)o1	-10.4%		13.7		
Oc1cc2c(cc1O)C(c1ccccc1)NCC2 (stereo unspecified)	inactive	inactive	51.5		
C[C@@H]1NCCc2cc(O)c(O)cc21	-9.5%		19.2		
CC(C)CC1NCCc2cc(O)c(O)cc21 (stereo unspecified)	inactive	64.5%	7.7	2.8	Dose-dependent effect
CC1NCCc2cc(O)c(O)cc21 (stereo unspecified)	-11.4%	2.91%	22.1		
Oc1cc2c(cc1O)[C@@H](Cc1ccccc1)NCC2	80.3%		6.1		
CC(C)C[C@H]1NCCc2cc(O)c(O)cc21	inactive		20.5		

Further lines, with some results ahead:

Activity [1]	Activity [2]	Activity [3] [%]	EC50 [5] [µM]	Structure (SMILES)	inhibition [4]
inactive	inactive	36.3		COc1ccccc1C1NCCc2cc(O)c(O)cc21 (stereo unspecified)	
inactive	inactive	20.5		COc1cc(C2NCCc3cc(O)c(O)cc32)cc(OC)c1OC (stereo unspecified)	
99.9%	44.7%	39.4	0.8	Oc1cc2c(cc1O)C(Cc1ccccc1)NCC2 (stereo unspecified)	Dose-dependent effect
inactive	inactive	43.8		Oc1cc2c(cc1O)C(c1cccc3ccccc13)NCC2 (stereo unspecified)	
inactive	inactive	11.8		COc1cc(C2NCCc3cc(O)c(O)cc32)ccc1O (stereo unspecified)	
-6.31%		15.9		CC1=NCCc2cc(O)c(O)cc21	
inactive	inactive	18.5		COc1ccc(C2NCCc3cc(O)c(O)cc32)cc1 (stereo unspecified)	
73.5%		13.4		Oc1cc2c(cc1O)C(c1ccco1)=NCC2	
			0.0079	CC(C)NCC(O)c1ccc(O)c(O)c1 (stereo unspecified) [ISOPROTERENOL]	
inactive	inactive	31.9		Oc1ccc(C2NCCc3cc(O)c(O)cc32)cc1 (stereo unspecified)	
-6.22%		24.2		Oc1cc2c(cc1O)CCN=C2	
